The record followed here is ChEMBL document CHEMBL1212832, “Antiprotozoal steroidal saponins from the marine sponge Pandaros acanthifolium” (J Nat Prod, 2010).

Activity calls are given as the source filed them. No cut-off for these calls is given here. Bounds are passed on as bounds.

Series [1] concerns the target T1, 3-oxoacyl-acyl-carrier protein reductase (Plasmodium falciparum) (UniProt Q965D6).
T1 sequence (whole entry): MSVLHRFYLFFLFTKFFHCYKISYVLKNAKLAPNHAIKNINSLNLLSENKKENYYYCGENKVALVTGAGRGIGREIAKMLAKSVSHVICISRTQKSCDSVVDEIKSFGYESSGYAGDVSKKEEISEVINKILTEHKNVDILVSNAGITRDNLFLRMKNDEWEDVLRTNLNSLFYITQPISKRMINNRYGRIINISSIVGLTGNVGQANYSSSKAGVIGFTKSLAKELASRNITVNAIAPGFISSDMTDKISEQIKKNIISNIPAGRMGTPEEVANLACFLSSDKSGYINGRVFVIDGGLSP
Nature of the series: Inhibition of Plasmodium falciparum recombinant FabG at 20 ug/mL by spectrophotometric analysis.

Series [2] is described as follows: Inhibition of Plasmodium falciparum recombinant FabI at 20 ug/mL by spectrophotometric analysis.
Series [3] has as its target T2, Fatty acid synthase (Plasmodium falciparum) (UniProt Q965D7).
T2 sequence (whole entry): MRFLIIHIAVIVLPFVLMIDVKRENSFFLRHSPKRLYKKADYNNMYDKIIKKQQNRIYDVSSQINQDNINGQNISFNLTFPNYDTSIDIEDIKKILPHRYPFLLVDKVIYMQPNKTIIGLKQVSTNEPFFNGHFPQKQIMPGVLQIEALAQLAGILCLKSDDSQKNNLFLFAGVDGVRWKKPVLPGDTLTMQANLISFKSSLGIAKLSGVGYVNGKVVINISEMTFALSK
Nature of the series: Inhibition of Plasmodium falciparum recombinant FabZ at 20 ug/mL by spectrophotometric analysis.

The test system of series [4] is Trypanosoma cruzi. Nature of the series: Trypanocidal activity against trypomastigote form of Trypanosoma cruzi Tulahuen infected in rat L6 cells after 96 hrs. To be noted: L6, 96 h. The series is classed as functional, organism-based. The gist of the method:
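L6 cells seeded at 2000 per well in RPMI 1640 with 10% FBS, 2 mM L-glutamine; after 24 h, 5000 trypomastigotes of the LacZ-expressing C2C4 line added. After 48 h, medium replaced with seven 3-fold dilutions (90–0.12 µg/mL) for 96 h.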

For series [5], the system named is L6. Nature of the series: Cytotoxicity against rat L6 cells after 72 hrs by Alamar blue assay. The format is cell-based. To be noted: l6, 72 h. The method, boiled down:
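4 × 10^4 L6 cells per well in RPMI 1640 with 10% FBS and L-glutamine, exposed 72 h to seven 3-fold dilutions (90–0.12 µg/mL). Resazurin (Alamar Blue) added for 2 h, fluorescence read at ex 536/em 588 nm.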
Background: Resazurin is reduced to fluorescent resorufin, in cell work by metabolically active cells.

Series [6] relates to Leishmania donovani. Nature of the series: Antileishmanial activity against Leishmania donovani (MHOM/ET/67/L82) amastigotes after 72 hrs. The series is classed as functional, organism-based. The settings on record: MHOM/ET/67/L82, 72 h.
Series [7] relates to Plasmodium falciparum. Nature of the series: Antimalarial activity against chloroquine and pyrimethamine-resistant Plasmodium falciparum K1 assessed as inhibition of [3H]hypoxanthine incorporation after 48 hrs by scintillation counting. The series is classed as functional, organism-based. The method, boiled down:
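K1 strain (chloroquine- and pyrimethamine-resistant) cultured in RPMI 1640 with 5% Albumax II, 0.2% w/v glucose, 0.03% L-glutamine. Two-fold dilution series from DMSO stocks, final DMSO ≤0.25%. 48 h at 37 °C, then 0.1 µCi [3H]-hypoxanthine added and incubated 24 h more. Freeze-stopped at -80 °C, harvested onto glass fiber filters, scintillation counted. IC50 calculated. Chloroquine as standard.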

Series [8] deals with Trypanosoma brucei rhodesiense. Nature of the series: Trypanocidal activity against Trypanosoma brucei rhodesiense STIB 900 after 72 hrs. The series is classed as functional, organism-based. To be noted: STIB 900, 72 h. The gist of the method: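 Bloodstream forms (10^4 per well) in MEM with 25 mM HEPES, extra glucose, non-essential amino acids, 2-mercaptoethanol, pyruvate and 15% heat-inactivated horse serum; seven 3-fold dilutions from 90 to 0.12 µg/mL, 72 h at 37 °C, 5% CO2. Resazurin added for 2–4 h, fluorescence at ex 536/em 588 nm; melarsoprol as standard.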

`CC[C@@H](C(=O)C[C@@H](C)C1=C(O)C(=O)[C@@H]2[C@@H]3CC[C@H]4C[C@@H](O[C@@H]5O[C@H](C(=O)O)[C@@H](O)[C@H](O)[C@H]5O)CC[C@]4(C)[C@H]3CC[C@]12C)C(C)C`: the outcome in series [1], in series [2] and in series [3] was inactive.

As a reminder, the IC50 is the concentration that inhibits the measured activity by half. As for `O=C(Cn1ccnc1[N+](=O)[O-])NCc1ccccc1` [BENZNIDAZOLE], the IC50 in series [4] was determined as 2.64 µM.

In the case of `CC[C@@H](C(=O)C[C@@H](C)C1=C(O)C(=O)[C@@H]2[C@@H]3CC[C@H]4C[C@@H](O[C@@H]5O[C@H](C(=O)OC)[C@@H](O)[C@H](O)[C@H]5O[C@@H]5O[C@H](CO)[C@@H](O)[C@H](O)[C@H]5O)CC[C@]4(C)[C@H]3CC[C@]12C)C(C)C` [METHYL ESTER PANDAROSIDE A], the Activity in series [5] is more than 120 µM. Moreover, the IC50 in series [6] is 66.3 µM; in series [7] it was more than 25 µM; in series [4], more than 120 µM; in series [8], 114 µM. In addition, the outcome in series [1], in series [2] and in series [3] was inactive.

With `COC(=O)[C@H]1O[C@@H](O[C@H]2CC[C@@]3(C)[C@@H](CC[C@H]4[C@H]5C(=O)C(O)=C([C@H](C)CC(=O)CC(C)C)[C@@]5(C)CC[C@@H]43)C2)[C@H](O[C@@H]2O[C@H](CO)[C@@H](O)[C@H](O)[C@H]2O)[C@@H](O)[C@@H]1O` [METHYL ESTER PANDAROSIDE C], the Activity in series [5] is more than 120 µM. Moreover, the half-inhibitory concentration (IC50) in series [6] is 44.2 µM; in series [7] it was more than 25 µM; in series [4], 100 µM; in series [8], 61.4 µM. The result in series [1], in series [2] and in series [3] was inactive.

Consider `COC(=O)[C@H]1O[C@@H](O[C@H]2CC[C@@]3(C)[C@@H](CC[C@H]4[C@H]5C(=O)C(O)=C([C@H](C)CC(=O)CC(C)C)[C@@]5(C)CC[C@@H]43)C2)[C@H](O)[C@@H](O)[C@@H]1O` [METHYL ESTER PANDAROSIDE D], for which the Activity in series [5] stood at 106 µM. Further, the IC50 in series [6] stood at 13.7 µM; in series [7] it was 5.1 µM; in series [4], 21.6 µM; in series [8], 40.4 µM. The result in series [1], in series [2] and in series [3] was inactive.

`C=C(C(=O)C[C@@H](C)C1=C(O)C(=O)[C@@H]2C3=C(CC[C@]12C)[C@@]1(C)CC[C@H](O[C@@H]2O[C@H](C(=O)OC)[C@@H](O)[C@H](O[C@@H]4OC[C@@H](O)[C@H](O)[C@H]4O)[C@H]2O)C[C@@H]1CC3)C(C)C` [METHYL ESTER PANDAROSIDE E]: in series [5], the Activity stood at 76.9 µM. Also, the IC50 in series [6] was found to be 41.3 µM; in series [7] it was 5.9 µM; in series [4], 61.9 µM; in series [8], 14.3 µM. In addition, the outcome in series [1], in series [2] and in series [3] was inactive.

Consider `COC(=O)[C@H]1O[C@@H](O[C@H]2CC[C@]3(C)C4=C(CC[C@H]3C2)[C@H]2C(=O)C(O)=C([C@H](C)CC(=O)[C@H](C)C(C)C)[C@@]2(C)CC4)[C@H](O)[C@@H](O[C@@H]2OC[C@@H](O)[C@H](O)[C@H]2O)[C@@H]1O` [METHYL ESTER PANDAROSIDE F], for which, in series [5], the Activity amounted to 42.1 µM. For the same compound, the IC50 in series [6] turned out to be 26.8 µM; in series [7], 9.9 µM; in series [4] it was 25.1 µM; in series [8], 54.4 µM. Further, the result in series [1], in series [2] and in series [3] was inactive.

In series [5], `CC[C@@H](C(=O)C[C@@H](C)C1=C(O)C(=O)[C@@H]2[C@@H]3CC[C@H]4C[C@@H](O[C@@H]5O[C@H](C(=O)OC)[C@@H](O)[C@H](O[C@@H]6OC[C@@H](O)[C@H](O)[C@H]6O)[C@H]5O)CC[C@]4(C)[C@H]3CC[C@]12C)C(C)C` [METHYL ESTER PANDAROSIDE H] came in with an Activity of 43.3 µM. The IC50 was found to be 16.5 µM in series [6], 10.2 µM in series [7], 36.1 µM in series [4] and 19.9 µM in series [8]. Further, the result in series [1], in series [2] and in series [3] was inactive.

`CC[C@@H](C(=O)C[C@@H](C)C1=C(O)C(=O)[C@@H]2[C@@H]3CC[C@H]4C[C@@H](O[C@@H]5O[C@H](C(=O)OC)[C@@H](O[C@H]6O[C@H](C)[C@@H](O)[C@H](O)[C@@H]6O)[C@H](O)[C@H]5O)CC[C@]4(C)[C@H]3CC[C@]12C)C(C)C` [METHYL ESTER PANDAROSIDE I] showed an Activity in series [5] of 59.6 µM. Moreover, the IC50 in series [6] is 28.7 µM; in series [7] it was 13 µM; in series [4], 21.7 µM; in series [8] it was 27.2 µM. Besides, the outcome in series [1], in series [2] and in series [3] was inactive.

On to `CC[C@@H](C(=O)C[C@@H](C)C1=C(O)C(=O)[C@@H]2[C@@H]3CC[C@H]4C[C@@H](O[C@@H]5O[C@H](C(=O)O)[C@@H](O)[C@H](O)[C@H]5O[C@@H]5O[C@H](CO)[C@@H](O)[C@H](O)[C@H]5O)CC[C@]4(C)[C@H]3CC[C@]12C)C(C)C` [PANDAROSIDE A], for which, in series [5], the Activity turned out to be 48.9 µM. Besides, the IC50 stood at 19.7 µM in series [6], 17.6 µM in series [7], 52.2 µM in series [4] and 9.1 µM in series [8]. The outcome in series [1], in series [2] and in series [3] was inactive.

The compound `CC(C)CC(=O)C[C@@H](C)C1=C(O)C(=O)[C@@H]2[C@@H]3CC[C@H]4C[C@@H](O[C@@H]5O[C@H](C(=O)O)[C@@H](O)[C@H](O)[C@H]5O[C@@H]5O[C@H](CO)[C@@H](O)[C@H](O)[C@H]5O)CC[C@]4(C)[C@H]3CC[C@]12C` [PANDAROSIDE C] displayed an Activity in series [5] of more than 120 µM. Further, the 50% inhibitory concentration (IC50) in series [6] is more than 120 µM; in series [7], more than 25 µM; in series [4], more than 120 µM; in series [8], 66.4 µM. Besides, the result in series [1], in series [2] and in series [3] was inactive.

In turn, `CC(C)CC(=O)C[C@@H](C)C1=C(O)C(=O)[C@@H]2[C@@H]3CC[C@H]4C[C@@H](O[C@@H]5O[C@H](C(=O)O)[C@@H](O)[C@H](O)[C@H]5O)CC[C@]4(C)[C@H]3CC[C@]12C` [PANDAROSIDE D] yielded an Activity in series [5] of 96.6 µM. For the same compound, the IC50 in series [6] turned out to be 31 µM; in series [7], 13.5 µM; in series [4], 80.8 µM; in series [8], 15.3 µM. For the same compound, the result in series [1], in series [2] and in series [3] was inactive.

In turn, `COc1cc([C@@H]2c3cc4c(cc3[C@H](O)[C@H]3COC(=O)[C@H]23)OCO4)cc(OC)c1OC` [PODOFILOX] had an Activity in series [5] of 0.012 µM.
